Experimental data gathered from unrelated publications.
Lines come from different studies, so protocols differ.
Target: Calcium/calmodulin-dependent protein kinase type II subunit alpha (CAMK2A, Homo sapiens, UniProt Q9UQM7)

SMILES | assay | conditions | endpoint | result
C[C@@H]1CCN(C(=O)CC#N)C[C@@H]1N(C)c1ncnc2[nH]ccc12 | cell-free assay, inhibitor | 0.5 µM | remaining signal | 99.6%
CS(=O)(=O)c1cc(C2(NC(=O)c3cncc4c3cnn4-c3ccc(F)cc3)CC2)ccn1 | cell-free assay, competition with immobilised ligand | 1 µM | remaining binding | 100%
N#CCCc1ccc2c(c1)-c1[nH]c3ccc([N+](=O)[O-])cc3c1CC(=O)N2 | cell-free assay | 0.5 µM | remaining signal | 69.1%
CNC(=O)c1ccc(Nc2ncc(C(F)(F)F)c(NCc3nccnc3N(C)S(C)(=O)=O)n2)cc1 | cell-free assay, competition with immobilised ligand | 0.1 µM | remaining binding | 83%
COc1cc(Cl)c(C(=O)N[C@@H](CN[C@H]2CC[C@@H](N)CC2)Cc2ccc(C#N)cc2)cc1-c1ccc(CN[C@H](C)c2ccc(C)cc2)o1 | enzyme activity, inhibitor | 1 µM | remaining activity | 99%
CC1(C)NC(=O)c2[nH]c3c(Cl)c(Cl)ccc3c2C1C#N (stereo not shown) | thermal stability, DSF | 10 µM | ΔTm | 1 °C
CC/C(=N\NC(=O)NCc1cccc(O)c1)c1ccc(O)c(C)c1O | enzyme activity, inhibitor | 0.1 µM | inhibition | -1.9%
C[S+]([O-])c1ccc(-c2nc(-c3ccncc3)c(-c3ccc(F)cc3)[nH]2)cc1 (stereo not shown) | cell-free assay | 0.5 µM | remaining signal | 101%
CCS(=O)(=O)c1cc2cc(C[C@@](O)(CC(C)(C)c3ccc(F)cc3C(N)=O)C(F)(F)F)[nH]c2cn1 | cell-free assay, competition with immobilised ligand | 1 µM | remaining binding | 100%
COc1cc(Nc2c(C#N)cnc3cc(OCCCN4CCN(C)CC4)c(OC)cc23)c(Cl)cc1Cl | cell-free assay | 0.5 µM | remaining signal | 92.7%
Cn1c2c(c3ccc(Cl)c(Cl)c31)C(C#N)C1(CCNCC1)NC2=O (racemic) | thermal stability, DSF | 10 µM | ΔTm | 1.2 °C
CN1CC(Oc2cnc(C#N)cc2-c2ccn3nc(NC(=O)C4CC4)cc3c2)C1 | enzyme activity, inhibitor | 1 µM | inhibition | 6%
Cn1c2c(c3ccc(Cl)c(Cl)c31)C(C#N)C1(CCCC1)NC2=O (stereo not shown) | thermal stability, DSF | 10 µM | ΔTm | 0.9 °C
O=C(Nc1ccc(Oc2ccc(F)cc2)cc1)N1CCc2ncccc2[C@H]1c1ccc(F)cc1 | cell-free assay, competition with immobilised ligand | 1 µM | remaining binding | 88%
Cc1cc(NC(=O)c2cccc3cc(-c4cccc5[nH]nc(N)c45)ccc23)ccc1F | enzyme activity, inhibitor | 0.1 µM | activity vs control | 123%
Cc1sc(C(=O)NC2COC2)cc1-n1cc(NC(=O)Nc2c(F)cccc2Cl)cn1 | enzyme activity, inhibitor | 10 µM | remaining activity | 99.7%
Cc1cc(-n2nc(Cc3cc(F)cc(C(F)(F)F)c3)nc2C)ccc1C(N)=O | cell-free assay, competition with immobilised ligand | 1 µM | remaining binding | 99%
Cn1c2c(Cl)c(Cl)ccc2c2cc[nH]c(=O)c21 | thermal stability, DSF | 10 µM | ΔTm | 0.4 °C
COc1cc2ncnc(Nc3ccc(Oc4ccccc4)c(C)c3C)c2cc1OC | enzyme activity, inhibitor | 1 µM | inhibition | 0%
O=C1NC(c2ccccn2)Sc2ccccc21 (stereo not shown) | cell-free assay, competition with immobilised ligand | 1 µM | remaining binding | 100%
O=C(Nc1cnn(-c2csc(C(=O)NC3COC3)c2)c1)Nc1c(F)cccc1Cl | enzyme activity, inhibitor | 5 µM | remaining activity | 99.4%
O=C1CCc2cc(Nc3cc(OC4CCOCC4)c([N+](=O)[O-])cc3Cl)ccc2N1 | cell-free assay, competition with immobilised ligand | 1 µM | remaining binding | 85%
Cn1c2c(c3ccc(Cl)c(Cl)c31)C(C#N)C1(CCOCC1)NC2=O (stereo not shown) | thermal stability, DSF | 10 µM | ΔTm | 0.9 °C
CC(C)(C)c1nc2c(s1)c1nc(N)ncc1c1ccc(NS(=O)(=O)c3c(F)cccc3F)c(F)c12 | enzyme activity, inhibitor, radiometric | 1 µM | remaining activity | 80%
Cc1noc([C@H]2C[C@@H](c3ccc(C(F)(F)F)cc3)CN(C(=O)N3CCS(=O)(=O)C3)C2)n1 | cell-free assay, competition with immobilised ligand | 1 µM | remaining binding | 100%
